Source: paper PMC8161485 (ACS Central Science, 2021)
Substitutions are numbered along the chain they refer to.

How the values were obtained:
[1] = molecular target: T1, P450BM3 variant V-H10(R47C,A87I) (Priestia megaterium, UniProt P14779, A181T/A185V/A198V/A291V/E253G/F206C/F88I/H237Q/L354V/P143S/R256S/R48C/S227R/T176I/V79N); experiment: Heme spin shift binding of MCL to P450 variant V-H10; design: species or system Bacillus megaterium
T1 sequence (P14779 1-1049 R48C/V79N/F88I/P143S/T176I/A181T/A185V/A198V/F206C/S227R/H237Q/E253G/R256S/A291V/L354V): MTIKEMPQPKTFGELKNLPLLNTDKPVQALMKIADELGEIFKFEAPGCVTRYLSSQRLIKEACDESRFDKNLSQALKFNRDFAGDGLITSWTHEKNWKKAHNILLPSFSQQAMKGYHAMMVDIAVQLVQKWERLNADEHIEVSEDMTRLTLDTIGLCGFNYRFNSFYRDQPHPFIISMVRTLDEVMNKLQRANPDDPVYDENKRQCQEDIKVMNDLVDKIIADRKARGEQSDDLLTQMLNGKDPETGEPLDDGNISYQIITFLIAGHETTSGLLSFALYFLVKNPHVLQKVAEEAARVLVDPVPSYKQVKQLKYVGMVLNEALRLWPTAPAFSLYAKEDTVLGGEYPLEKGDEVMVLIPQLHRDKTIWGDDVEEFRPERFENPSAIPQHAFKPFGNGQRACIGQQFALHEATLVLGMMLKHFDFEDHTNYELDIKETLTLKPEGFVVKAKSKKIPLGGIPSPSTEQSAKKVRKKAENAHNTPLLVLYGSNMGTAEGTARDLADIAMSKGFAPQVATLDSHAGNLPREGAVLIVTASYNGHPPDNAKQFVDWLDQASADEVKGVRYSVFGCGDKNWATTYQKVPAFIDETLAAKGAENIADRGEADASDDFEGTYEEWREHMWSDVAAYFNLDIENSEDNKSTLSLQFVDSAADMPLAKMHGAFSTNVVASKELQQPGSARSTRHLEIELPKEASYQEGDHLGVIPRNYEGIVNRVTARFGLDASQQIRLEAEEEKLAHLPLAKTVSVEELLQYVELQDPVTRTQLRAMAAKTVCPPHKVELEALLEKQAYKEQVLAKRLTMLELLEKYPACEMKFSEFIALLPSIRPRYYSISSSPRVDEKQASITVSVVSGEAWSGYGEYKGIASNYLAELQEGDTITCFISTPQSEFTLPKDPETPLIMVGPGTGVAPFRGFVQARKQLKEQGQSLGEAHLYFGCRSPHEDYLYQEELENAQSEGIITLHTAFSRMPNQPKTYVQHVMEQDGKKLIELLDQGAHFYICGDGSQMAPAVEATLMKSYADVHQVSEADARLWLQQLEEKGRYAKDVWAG
Summary of the method: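 Purified P450 (3 μM) in 50 mM or 1 M potassium phosphate, pH 8.0, titrated with test compound (5–2000 μM) from a 50 mM ethanol stock. Difference spectra (350–500 nm) were recorded at each step. Absorbance change at 390/420 nm (high/low spin) was fitted to a 1:1 binding model for KD. At least triplicate, room temperature.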

[2] = system: AML04 primary AML specimen; experiment: Cell viability of primary AML specimen AML04; assay type: cell-based; details: Homo sapiens, read-out: AML04 LC50
Summary of the method: (§1)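 Primary AML samples came from consenting donors. Live mononuclear cells were isolated on a Ficoll-Paque density gradient and cryopreserved, with 40–70% viability after thawing. Cells were kept at 37 °C, humidified, 5% CO2.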

[3] = system: M9-ENL1 cells; experiment: Cell viability of M9-ENL1 cells, Annexin V / 7-AAD flow cytometry; assay type: cell-based, human; details: 20 μM, 24 h
[4] = system: AML03 primary AML specimen; experiment: Cell viability of primary AML specimen AML03; assay type: cell-based; details: Homo sapiens, read-out: AML03 LC50
Summary of the method: as §1

[5] = system: heme oxygenase 1 (HO-1); experiment: Induction of heme oxygenase 1 in primary AML specimens; assay type: cell-based, human; details: compared to vehicle-only control
[6] = system: AML cells and LSCs; details: MCL vs PTL; cited from earlier work
[7] = molecular target: T2, P450BM3 variant V-H10 (Priestia megaterium, UniProt P14779, A181T/A185V/A198V/A291V/E253G/F206C/F88A/H237Q/L354V/P143S/R256S/S227R/T176I/V79N); experiment: Heme spin shift binding of MCL to P450 variant V-H10; design: species or system Bacillus megaterium
T2 sequence (P14779 1-1049 V79N/F88A/P143S/T176I/A181T/A185V/A198V/F206C/S227R/H237Q/E253G/R256S/A291V/L354V): T1 sequence (P14779 1-1049 R48C/V79N/F88I/P143S/T176I/A181T/A185V/A198V/F206C/S227R/H237Q/E253G/R256S/A291V/L354V) with C48R, I88A
Summary of the method: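 Purified P450 (3 μM) in 50 mM potassium phosphate, pH 8.0, titrated with test compound (5–2000 μM) from a 50 mM ethanol stock. A difference spectrum (350–500 nm) was taken at each step. Absorbance change at 390/420 nm (high/low spin) was plotted against concentration, with KD from a nonlinear 1:1 binding fit. At least triplicate, room temperature.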

`C=C1C(=O)O[C@H]2[C@H]1CCC(C)=C1CC[C@@](C)(O)[C@@H]12` [MCL, micheliolide] showed a Kd ([1]; 50 mM KPi pH 8.0, room temperature) of 365 ± 53 µM, a Kd ([1]; 1 M KPi buffer (pH 8.0)) of 128 µM and a CC50 [2] of 22.1 µM. For the same molecule, the “reduction in cell viability” value [3] was 50%, the CC50 [4] was 15.7 µM and the “induction of heme oxygenase 1 (HO-1)” value [5] was “Dose-dependent induction”. For the same molecule, the “LC50 in vitro relative to PTL (fold higher)” value [6] was about 3 fold and the Kd [7] was 590 ± 90 µM.
